One series concerns the target Kir7.1-WT-A150S (Homo sapiens, UniProt O60928, A150S). Kind of series: Whole-cell patch clamp, Kir7.1-WT-A150S mutant. Format: cell-based. Particulars: -120 mV. The method in brief:
(§1)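 Human Kir7.1 (WT or mutant) was transiently co-transfected with EGFP into HEK-293T cells, which were replated next day on poly-L-lysine coverslips. Whole-cell clamp used bath 5 mM KCl, pH 7.4, and pipette 135 mM KCl, pH 7.3. Cells were held at −75 mV, stepped 500 ms to −120 mV, then ramped to 120 mV, every 5 s. Increasing test-compound doses were superfused, then BaCl₂ block; current read at −120 mV; variable-slope Hill fit, mean of n = 5.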
In general terms: Patch clamp records ionic current or voltage across a cell membrane.

Another series addresses T1, Kir7.1-M125R (Homo sapiens, UniProt O60928, M125R).
T1 sequence (O60928 1-360 M125R): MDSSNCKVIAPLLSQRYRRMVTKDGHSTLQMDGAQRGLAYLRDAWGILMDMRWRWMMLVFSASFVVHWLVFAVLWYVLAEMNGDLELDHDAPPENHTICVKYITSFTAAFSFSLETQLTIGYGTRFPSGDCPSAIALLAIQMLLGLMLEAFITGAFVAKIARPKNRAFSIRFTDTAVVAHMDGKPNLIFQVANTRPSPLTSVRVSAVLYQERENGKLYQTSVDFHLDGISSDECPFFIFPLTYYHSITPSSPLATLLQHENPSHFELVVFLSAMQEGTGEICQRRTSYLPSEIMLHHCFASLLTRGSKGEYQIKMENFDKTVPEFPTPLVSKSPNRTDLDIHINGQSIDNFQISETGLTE
Briefly: Whole-cell voltage clamp, Kir7.1-M125R. The format is cell-based. Put shortly: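 HEK-293T cells transiently co-transfected with WT or mutant human Kir7.1 plus EGFP marker, replated next day on poly-L-lysine coverslips. Bath: 135 NaCl, 5 KCl, pH 7.4; pipette: 135 KCl, 1 EGTA, pH 7.3 (mM). Hold −75 mV, step to −120 mV for 500 ms, ramp to 120 mV. Increasing test compound concentrations superfused, then Ba²⁺ block. Inhibition at −120 mV; Hill-equation IC50, n = 5.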

The conditions of series [1]: plasma.
Another series concerns the target Kir7.1-WT (Homo sapiens, UniProt O60928). Briefly: Whole-cell patch clamp, Kir7.1-WT. Format: cell-based. As to conditions: read-out: Kir7.1-WT IC50, -120 mV. Put shortly: as §1
A short description of series [2]: CNS distribution study in mice. Format: in vivo, mouse. As to conditions: average of four mice.
A further series has as its target Dopamine D4.2 receptor (Homo sapiens, UniProt P21917, DEL265-296). Briefly: Lead Profiling Screen. The format is binding. Particulars: significant interaction.
Another series has as its target hERG (Homo sapiens, UniProt Q12809). Briefly: Lead Profiling Screen. Format: binding. Particulars: among 58 GPCRs, ion channels and transporters.
The target in another series is Sigma σ1 receptor (Homo sapiens, UniProt Q99720). Kind of series: Lead Profiling Screen. The format is binding. As to conditions: significant interaction.
Chain of Sigma σ1 receptor (Q99720 whole entry): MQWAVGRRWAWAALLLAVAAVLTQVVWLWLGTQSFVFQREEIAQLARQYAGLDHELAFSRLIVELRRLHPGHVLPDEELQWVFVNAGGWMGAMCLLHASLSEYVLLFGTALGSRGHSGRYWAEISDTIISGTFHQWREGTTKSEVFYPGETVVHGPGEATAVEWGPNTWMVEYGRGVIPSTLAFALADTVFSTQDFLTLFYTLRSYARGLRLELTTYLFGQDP
Series [3] is described as follows: Protein binding in plasma. As to conditions: human.
A short description of series [4]: Protein binding in plasma. As to conditions: rat.

Usually IC50 stands for the concentration needed to halve the response being measured. The term fraction unbound denotes the share of the substance not bound to proteins or other matrix.

“And” between values parts separate entries of the source, which are not always exact repeats. Identical values can stand only once.

Chain of Kir7.1-WT-A150S (O60928 whole entry A150S, the tested form may be a part): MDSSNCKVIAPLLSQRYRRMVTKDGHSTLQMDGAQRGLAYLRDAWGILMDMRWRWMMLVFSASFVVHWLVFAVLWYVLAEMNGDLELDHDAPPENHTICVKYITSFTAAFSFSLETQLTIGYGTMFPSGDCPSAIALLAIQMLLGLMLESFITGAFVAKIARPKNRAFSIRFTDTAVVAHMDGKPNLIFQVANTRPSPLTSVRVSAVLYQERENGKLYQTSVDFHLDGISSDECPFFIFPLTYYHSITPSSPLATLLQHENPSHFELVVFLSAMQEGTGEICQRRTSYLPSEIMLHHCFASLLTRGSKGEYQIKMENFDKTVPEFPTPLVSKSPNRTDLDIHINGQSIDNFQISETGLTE
Chain of Kir7.1-WT (O60928 whole entry): as the sequence (O60928 whole entry A150S, the tested form may be a part) above, with S150A counted along it
Chain of hERG (Q12809 whole entry): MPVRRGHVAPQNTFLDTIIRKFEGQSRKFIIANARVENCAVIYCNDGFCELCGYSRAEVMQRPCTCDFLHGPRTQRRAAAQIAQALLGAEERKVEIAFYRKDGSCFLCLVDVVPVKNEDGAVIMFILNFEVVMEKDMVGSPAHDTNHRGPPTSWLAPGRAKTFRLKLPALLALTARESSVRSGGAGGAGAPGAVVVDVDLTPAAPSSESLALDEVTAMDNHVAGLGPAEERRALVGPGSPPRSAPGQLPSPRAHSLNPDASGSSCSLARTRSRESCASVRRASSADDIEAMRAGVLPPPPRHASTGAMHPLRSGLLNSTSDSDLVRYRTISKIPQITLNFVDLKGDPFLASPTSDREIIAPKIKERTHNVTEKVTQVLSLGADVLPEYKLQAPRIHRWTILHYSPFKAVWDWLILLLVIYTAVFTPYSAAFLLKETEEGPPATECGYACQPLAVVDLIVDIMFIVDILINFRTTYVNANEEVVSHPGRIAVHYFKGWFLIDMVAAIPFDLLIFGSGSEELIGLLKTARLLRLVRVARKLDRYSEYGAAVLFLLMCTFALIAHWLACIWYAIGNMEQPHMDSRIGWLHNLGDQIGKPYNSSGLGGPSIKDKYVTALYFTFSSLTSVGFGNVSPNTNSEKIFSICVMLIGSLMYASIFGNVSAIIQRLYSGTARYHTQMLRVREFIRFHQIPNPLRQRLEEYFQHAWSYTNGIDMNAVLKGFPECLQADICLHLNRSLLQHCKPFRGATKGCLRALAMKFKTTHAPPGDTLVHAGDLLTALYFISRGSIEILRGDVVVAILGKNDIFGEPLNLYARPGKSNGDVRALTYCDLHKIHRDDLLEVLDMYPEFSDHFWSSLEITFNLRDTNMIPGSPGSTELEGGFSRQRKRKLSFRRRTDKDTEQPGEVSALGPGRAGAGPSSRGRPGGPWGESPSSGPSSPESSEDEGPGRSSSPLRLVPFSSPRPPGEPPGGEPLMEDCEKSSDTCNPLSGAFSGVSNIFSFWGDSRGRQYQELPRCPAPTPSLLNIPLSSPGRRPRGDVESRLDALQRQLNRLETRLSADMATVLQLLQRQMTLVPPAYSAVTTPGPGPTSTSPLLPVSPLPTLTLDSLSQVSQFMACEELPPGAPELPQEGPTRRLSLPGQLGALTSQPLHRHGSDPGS

In the case of `Oc1c(CN2CCC(Cc3ccccc3)CC2)cc(Cl)c2cccnc12` [VU714], the “Effect of mutation A150S on inhibition” value on Kir7.1-WT-A150S (3 µM) is reported as “partial loss of inhibition”. The 50% inhibitory concentration (IC50) on Kir7.1-WT-A150S (read-out: Kir7.1-WT-A150S IC50, patch clamp) was 6.9 µM and ~7 µM; at Kir7.1-M125R (read-out: Kir7.1-M125R IC50 (whole-cell voltage clamp), -120 mV) it was 1.5 µM and 1.6 µM and ~2 µM; at Kir7.1-WT, 1.4 µM and ~2 µM. In addition, the “Shift in IC50, patch clamp electrophysiology compared with Tl+ flux” value on Kir7.1-M125R is on record as 3.7 fold. Also, the “Inhibition of outward and inward Kir7.1-M125R-mediated current” value on Kir7.1-M125R (10 µM) was “fully inhibited”. For the same molecule, the “Effect of M125R mutation on sensitivity” value on Kir7.1-M125R (compared with WT) was “does not alter VU714 sensitivity”. Besides, the “PPB (%Fu) Rat” value in series [1] turned out to be 1.8%.

In turn, `CC(C)OC(=O)NC1CCN(Cc2cc(Cl)c3cccnc3c2O)CC1` [Compound 19, iso-Propyl (1-((5-chloro-8-hydroxyquinolin-7-yl)methyl)piperidin-4-yl)carbamate] registered a brain concentration in series [2] of 323.9 ng/g. Besides, the “Radioligand displacement, Dopamine D4.2 receptor” value at Dopamine D4.2 receptor is reported as > 50%. In addition, the “Ancillary pharmacology, hERG” value at hERG was “clean ancillary pharmacology”. Besides, the “Radioligand displacement, Sigma σ1 receptor” value at Sigma σ1 receptor was > 50%. Further, the fraction unbound was 0.01 in series [3] and 0.088 in [4].
